Shown are actives, neighbours in structure and some others; about 1.9% of the full set was active somewhere.
TDP2 inh = human TDP2 enzyme inhibitors, primary screen, biochemical, epi absorbance, recombinant enzyme; T5PNP hydrolysis, p-nitrophenol absorbance 415 nm; inhibition, % at 12.8 µM; 370,000 tested, 0.34% active;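 active = inhibition above the mean of all tested compounds plus 3 SD, set per campaign, cut at about 25% in these data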;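 also: 0% = DMSO with enzyme and 100% = buffer with substrate but no TDP2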
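Evaluation: % inhibition relative to enzyme-containing and enzyme-free wells. Material: recombinant human TDP2. Benchmarks: enzyme-free and DMSO wells. Timing: enzyme reaction with compound for 2 h at 37 °C. Compound dosing: 12.8 µM only. Measured by: p-Nitrophenol epi absorbance. Reagent: T5PNP substrate at 5 mM, a TopII-DNA adduct mimic. Replication: single well per compound.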
Rin1-Abl PPI inh = inhibitors of Rin1-Abl protein binding, primary screen, biochemical, TR-FRET. inhibition, % at 7.35 µM. 360,000 tested, 0.4% active. Tyrosine-protein kinase ABL1 (Homo sapiens) + Ras and Rab interactor 1 (Homo sapiens), …; in the data active = inhibition above about 5%, passing the limit was not always enough
UHRF1 MBD2 ctr = UHRF1 methylated DNA binding inhibitors, primary screen, counter-screen for MBD2 inhibitor project, biochemical, TR-FRET, human UHRF1, single concentration; E3 ubiquitin-protein ligase UHRF1 (Homo sapiens), Q96T88; UHRF1 binding to methylated oligo; inhibition, % at 4.4 µM; 370,000 tested, 0.75% active; in the data active = inhibition above about 21%;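 also: UHRF1 SRA domain binding a hemimethylated CpG hairpin DNA probe; 0% = median of test compound wells and 100% = reference inhibitor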
LEDGF integ inh = blockers of LEDGF/p75-dependent integrase strand transfer – biochemical, TR-FRET, high throughput, primary screen | TR-FRET IN-LEDGF/p75 DNA integration, Eu/Cy5 | inhibition, % at 3.7 µM | HIV-1 integrase (with human LEDGF/p75) | AID 743269, 2014 | 370,000 tested, 0.64% active;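 active = inhibition above the screen-wide mean plus 3 SD, cut at about 13% in these data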;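 also: signal is the Cy5 over europium emission ratio at 671 and 618 nm; 0% = plate median of compound wells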
MBD2 DNA inh = inhibitors of MBD2 binding to methylated DNA, primary screen, biochemical, TR-FRET, DNA-binding domain, human. inhibition, % at 4.4 µM. Methyl-CpG-binding domain protein 2 (Homo sapiens), Q9UBB5. MBD2 binding to methylated oligonucleotide. 370,000 tested, 0.31% active; in the data active = inhibition above about 13%
Starred values were filed as active, the others as inactive; nt = no result given.

SMILES | TDP2 inh | Rin1-Abl PPI inh | UHRF1 MBD2 ctr | LEDGF integ inh | MBD2 DNA inh
CCOc1ccccc1NC(=O)C1=C(C)NC(=O)NC1c1cccc(OC)c1OC (configuration not stated) | -4 | 6 | 23* | 3 | 10
COc1ccccc1Cn1c(SCC(N)=O)nc2c(oc3ccccc32)c1=O | -5 | -2 | 61* | -1 | 1
COc1ccc(C)cc1N(C)C(=O)Cc1c(C(=O)O)n(C)c2ccccc12 | -18 | 1 | 7 | -3 | 6
Cc1ccc(S(=O)(=O)N2CCN(C(=O)C(C)Cn3cncn3)CC2)cc1 (configuration not stated) | 7 | -1 | 3 | 5 | -5
Cc1cccc2c1NC1(CCCC1)CC2C (configuration not stated) | 4 | 4 | 22* | -1 | -3
Cn1c(SCC(=O)NNC(=O)c2ccccc2)nnc1C1CC1 | 1 | 0 | -2 | -2 | -1
CCc1ccc(O)c(N=Cc2ccccc2O)c1 | 4 | 3 | 32* | 3 | -4
COC(=O)CC1=NN(c2ccc(OC)cc2)C(=O)C1 | 0 | 0 | -4 | 1 | -6
CN1CCc2cc3c(c4c2[C@H]1[C@H](O)c1ccccc1-4)OCO3 | 4 | -10 | 35* | 9 | 66*
COC(=O)C1SCC2C(=O)N(Cc3ccc(F)cc3)CC(=O)N21 (configuration not stated) | 2 | 2 | 21* | -2 | 4
CS/C(=N\S(=O)(=O)c1ccc(N)cc1)NS(=O)(=O)c1cccs1 | nt | -1 | nt | nt | nt
COc1ccc(-c2coc3c(C)c4oc(=O)c(CC(=O)O)c(C)c4cc23)cc1 | -1 | -2 | 3 | -5 | 2
CC1(C)CC(=O)C=C(NC2CCCCC2)C1 | -1 | 3 | 2 | 3 | 0
Cc1ccc(CNc2ccc(N3CCOCC3)cc2)s1 | 9 | 3 | -1 | 13 | -3
O=C(O)c1ccc(NS(=O)(=O)c2ccc(Cl)c(C(=O)Nc3ccccc3)c2)cc1 | -9 | 0 | 23* | 4 | -3
O=C(CCS(=O)(=O)c1ccccc1)Nc1ccc(F)cc1Cl | 3 | nt | -1 | 3 | -5
OC[C@@H]1CN(Cc2ccccc2)C[C@H](n2cnc3c(NCc4ccco4)ncnc32)O1 | 4 | 1 | 1 | 1 | 3
CCCC1CCC2(CCCN2CCOC(=O)Nc2ccc(OC)cc2)CC1 (configuration not stated) | 2 | nt | 2 | -1 | 4
O=C(NCCSc1c[nH]c2ccccc12)c1ccc(Br)o1 | -8 | 4 | -1 | 2 | 1
CCCC(=O)C1=C(O)C(C(=O)OC)C(C)(C)CC1=N (configuration not stated) | -11 | -3 | 21* | -2 | -1
N#Cc1cn(CC(=O)NCC2CCCO2)c2ccccc12 (configuration not stated) | 10 | 2 | 23* | -2 | 3
CCOC(=O)c1c(C)[nH]c(C(=O)CN(C)CC(=O)Nc2ccccc2Cl)c1C | -2 | -2 | 0 | 0 | -6
CCc1nc(SCC(=O)Nc2cc(C)on2)c2c(C)c(C)sc2n1 | -2 | 4 | -1 | 0 | 1
COc1ccc(-c2sc3ccccc3c2/C=C/c2ccc(N)cc2)cc1 | 4 | 0 | -1 | -4 | -1
C[C@H](CO)N1C[C@H](C)[C@H](CN(C)C(=O)OCc2ccccc2)OCc2cnnn2CCCC1=O | 8 | 2 | 24* | -3 | 4
SMILES | TDP2 inh | Rin1-Abl PPI inh | UHRF1 MBD2 ctr | LEDGF integ inh | MBD2 DNA inh
COc1ccc(NS(=O)(=O)c2cc(NC(=O)CCc3ccccc3)ccc2N2CCOCC2)cc1 | 5 | 1 | 31* | -1 | 6
CN(Cc1ccncc1)C(=O)[C@@H]1CCCN1C(=O)[C@@H]1CCCN1 | 1 | nt | 22* | -4 | 4
COc1nc(N)c(S(=O)(=O)c2ccccc2)cc1C#N | -8 | 1 | 23* | -4 | 0
COC(=O)[C@H](C(C)C)N1Cc2nnn(Cc3ccccc3)c2C=CS1(=O)=O | 10 | nt | -1 | 0 | 1
COC(=O)c1ccc(/C=C/c2c(-c3ccsc3)sc3ccccc23)cc1 | 0 | -2 | 23* | 2 | -1
Cc1cccc(-c2cccc3c4c([nH]c23)[C@@H]2C[C@H]3[C@@H](CN2CC4)[C@H](C)ON3C)c1 | 3 | nt | -5 | -1 | 1
CCCCNC(=O)NC1CCN(CC(=O)Nc2ccc3c(c2)OCCO3)CC1 | -7 | nt | 32* | -6 | 6
COC(=O)COc1coc(CN2CCN(c3cccc(Cl)c3)CC2)cc1=O | 6 | -1 | 21* | 7 | 5
O=C(O)CCCC(=O)Nc1ccccc1C(=O)O | 1 | 0 | 0 | 16* | 1
COc1ccccc1N(CC(=O)NCc1ccc2c(c1)OCO2)C(=O)CCC(=O)Nc1nccs1 | -6 | 3 | 0 | 0 | -1
O=C(CCl)Nc1ccc(C(=O)NCC2COc3ccccc3O2)cc1 (configuration not stated) | -2 | nt | -3 | 2 | -2
Cc1ccc(Cc2c(-c3ccccc3)nc3ccc(Br)cn23)cc1 | -1 | -15 | 22* | 1 | 7
O=c1[nH]c2cc3c(cc2cc1CN(Cc1ccccc1)Cc1nnnn1Cc1ccco1)OCCO3 | -5 | -1 | 1 | 16* | -1
C#CCO[C@@H]1C[C@H](n2cnc3c(NC(=O)c4ccccc4)ncnc32)O[C@@H]1CO | 4 | 0 | 10 | 1 | 2
COC(=O)[C@]12C[C@H](CC(=O)N3CCCC3)C(=O)N(Cc3cccc4ccccc34)C1=C[C@H](C(C)(C)C)O[C@@H]2C | 4 | nt | -1 | 0 | 4
N=c1n(CCCOc2ccccc2Cl)c2ccccc2n1CC(N)=O | -12 | -2 | 25* | 3 | -3
CCN(CC(=O)NCc1cccs1)S(=O)(=O)c1cccc(C(C)=O)c1 | -4 | -3 | 24* | -1 | 5
CN(CCc1ccccc1)C(=O)c1ccc(NC(=O)Cc2ccc(NC(=O)C3CCCN(C(=O)c4ccccc4)C3)cc2)cc1 (configuration not stated) | -14 | -3 | 0 | 2 | 0
CC(=O)NC(Cc1ccccc1C)C(=O)NC1CCN(c2c3c(nc4ncnn24)CCC3)CC1 (configuration not stated) | -8 | nt | 39* | 2 | -3
COc1ccc(CCC(=O)Nc2ccc(N3CCOCC3)cc2)cc1 | 13 | -4 | 31* | 4 | 13
CC(C)=CCN1CCN(Cc2c[nH]c3ccccc23)CC1CCO (configuration not stated) | 14 | 1 | 0 | -6 | 0

Screening results (PubChem)
